# Measurements reported in PubChem BioAssay.
# Activity calls are given as the source filed them.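 Rule for the calls, unless noted: active = inhibition above 20% together with a positive visual image hit; inconclusive = visual image hit but inhibition not above 20%; inactive = no visual image hit.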
# What was measured:
# [1] = inhibitors of TNFa-induced NFkB p65 translocation, primary screen, imaging, HUVEC, MLSMR starter and 10KST1 sets (AID 438); conditions: HUVEC TNFa-induced p65 nuclear translocation; cell count: measured here: nuclei count (cytotoxicity indicator), at 2.08 µM; inhibition: at 2 µM, stronger effect = higher value, 0% TNFa-plus-vehicle, 100% no-TNFa wells;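 note: compound added about 3h40 before a 20 min TNFalpha stimulation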;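 for inhibition: signal is the nuclear over cytoplasmic p65 intensity ratio per well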
# [2] = inhibitors of mutant huntingtin aggregation, primary screen, imaging, exon1htt(103Q)mCFP cells, high-content imaging (AID 483;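 active = visual image review flags a hit and inhibition of aggregation exceeds 20%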;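 note: compound exposure lasted 3 days before fixation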;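 for nuclei count: percent of the per-plate median nuclei count of sample wells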); conditions: exon1htt(103Q)mCFP cell line, aggregate imaging, at 2 µM; inhibition of aggregation: stronger effect = higher value; nuclei count: measured here: cell count, toxicity
# [3] = inhibitors of E-selectin induction by TNFa, primary screen, imaging, HUVEC, immunofluorescence, MLSMR starter and 10KST1 sets (AID 487;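 active = visually confirmed hit in the image check and inhibition above 20%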;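 for inhibition: signal is fraction of cell area covered by stained E-selectin grains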;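 for nuclei count: 100% = median nuclei count of all wells on the same plate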); conditions: HUVEC TNFalpha-induced E-selectin immunofluorescence imaging, at 2 µM; inhibition: stronger effect = higher value; nuclei count: measured here: cell number, toxicity
# [4] = molecular target: Voltage-gated potassium channel subunit beta-2 (Rattus norvegicus) (UniProt P62483); assay: KvBeta enzyme negative modulators, primary screen, biochemical, NADPH fluorescence (AID 622;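 active = fluorescence slope higher than the sample average by over 3 SD, cut at about -0.22 in these data, passing the limit was not always enough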;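 note: slope of raw intensity against log time taken from 70 to 1610 s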); conditions: recombinant KvBeta, 4-cyanobenzaldehyde reduction, at 10 µM, stronger effect = higher value
# Voltage-gated potassium channel subunit beta-2 (Rattus norvegicus), sequence (P62483 whole entry, looked up): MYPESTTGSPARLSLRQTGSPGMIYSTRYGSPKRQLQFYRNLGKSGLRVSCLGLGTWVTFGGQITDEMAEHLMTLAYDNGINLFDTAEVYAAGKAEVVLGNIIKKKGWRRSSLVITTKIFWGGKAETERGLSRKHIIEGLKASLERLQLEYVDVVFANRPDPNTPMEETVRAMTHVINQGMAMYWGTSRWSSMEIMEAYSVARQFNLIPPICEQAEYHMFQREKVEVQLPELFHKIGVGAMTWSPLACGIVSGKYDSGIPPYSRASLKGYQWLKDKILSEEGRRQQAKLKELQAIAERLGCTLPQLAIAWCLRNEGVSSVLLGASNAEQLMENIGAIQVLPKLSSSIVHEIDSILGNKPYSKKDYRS
# [5] = molecular target: Voltage-gated potassium channel subunit beta-2 (Rattus norvegicus) (UniProt P62483); assay: KvBeta positive modulators, primary screen, biochemical, NADPH fluorescence (AID 623;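 active = NADPH fluorescence slope more negative than the mean of all samples by about 3 SD, 99.7% confidence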;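 note: fluorescence intensity change per second fitted from 20 to 320 s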); conditions: Recombinant KvBeta, NADPH fluorescence decrease slope, 10 min; at 10 µM; stronger effect = lower value
# [6] = molecular target: Muscarinic acetylcholine receptor M4 (Homo sapiens) (UniProt P08173); assay: compounds altering M4/GIRK thallium flux, either direction, primary screen, M4 allosteric agonist project, cell-based, HEK293 M4/GIRK, BTC-AM (AID 625;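 active = fluorescence slope after compound addition differing from the mean of all tested samples at 99.7% confidence, mostly higher but some lower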;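 note: thallium influx through GIRK channels coupled to M4 in HEK293 cells with BTC-AM dye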); conditions: at 10 µM, actives lie on both sides
# Muscarinic acetylcholine receptor M4 (Homo sapiens), sequence (P08173 whole entry, looked up): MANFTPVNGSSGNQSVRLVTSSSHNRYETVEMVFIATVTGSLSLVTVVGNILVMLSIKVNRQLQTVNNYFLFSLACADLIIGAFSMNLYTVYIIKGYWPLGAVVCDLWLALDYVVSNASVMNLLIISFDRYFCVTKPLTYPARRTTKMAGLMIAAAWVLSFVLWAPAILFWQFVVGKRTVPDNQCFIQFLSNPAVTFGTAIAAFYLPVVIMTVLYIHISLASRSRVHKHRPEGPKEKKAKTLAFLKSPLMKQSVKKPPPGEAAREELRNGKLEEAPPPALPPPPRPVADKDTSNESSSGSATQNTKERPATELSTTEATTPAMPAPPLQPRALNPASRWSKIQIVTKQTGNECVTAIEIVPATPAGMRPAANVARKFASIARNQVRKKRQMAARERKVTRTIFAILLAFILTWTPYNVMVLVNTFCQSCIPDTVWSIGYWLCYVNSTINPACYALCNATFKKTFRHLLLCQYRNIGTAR
# In short: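 Material: M4/GIRK1/GIRK2 stable HEK293 cell line. Medium: pH 7.3 thallium assay buffer. Dosing: single compound concentration, 10 µM final. Schedule: 1 h dye loading, 2 min kinetic read. Measured by: kinetic fluorescence with BTC-AM dye. Read-out: post-addition slope, 15–24 s, of baseline-normalized fluorescence. Benchmarks: carbachol and DMSO controls.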
# [7] = inhibitors of Sendai virus-induced IRF3 signaling, primary screen, TLR/RLR signaling modifier project, cell-based, Sendai virus stimulus, luciferase, 10K MLSCN set (AID 602276;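 active = inhibition at or above 50% at 10 µM; inactive = inhibition below 50%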;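 note: firefly luciferase from ISG56 promoter only with Renilla not read in this screen; 0% = Sendai virus plus DMSO and 100% = medium plus DMSO without virus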); conditions: HEK293 RL24 IRF3 luciferase reporter, at 10 µM, stronger effect = higher value
# [8] = inhibitors of poly I:C-induced TLR3 signaling, primary screen, cell-based, poly I:C stimulus, luciferase, 10K MLSCN set (AID 602277;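 active = inhibition of the reporter signal at or above 50%; inactive = inhibition below 50%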); conditions: HEK293-TLR3 RL24 IRF3 luciferase reporter, at 10 µM, stronger effect = higher value
SMILES,cell count [1],inhibition [1],inhibition of aggregation [2],nuclei count [2] [%],inhibition [3],nuclei count [3] [%],fluorescence slope [4],NADPH fluorescence slope [5],fluorescence slope [6],inhibition [7],inhibition [8]
CCOC(=O)c1c(C)oc2ccc(OCC(N)=O)cc12,794,-12.1% (inactive),-6.7% (inactive),36.5,20.4% (inactive),93.5,-0.483 (inactive),-1.6e-05 (inactive),0.00617 (inactive),5.65% (inactive),6.54% (inactive)
Cc1ccc(C)c(N2CCN(C(=O)c3ccc(CS(=O)(=O)c4ccccc4C)o3)CC2)c1,555,-15.1% (inactive),12.7% (inactive),95.8,-45.9% (inactive),125,-0.555 (inactive),4.4e-05 (inactive),0.00481 (inactive),11.1% (inactive),45.6% (inactive)
O=C(NCCc1ccccc1)c1cc(-c2ccco2)on1,384,-8.7% (inactive),7.8% (inactive),102,-29.5% (inactive),96.5,-0.473 (inactive),-5.1e-05 (inactive),0.00445 (inactive),-44.9% (inactive),-169% (inactive)
O=C(CN1C(=O)CC(c2ccco2)Sc2ccccc21)Nc1ccc2c(c1)OCCO2 (stereo not drawn),809,-2.8% (inactive),-218% (inactive),99.6,-69.7% (inactive),105,-0.459 (inactive),-1.9e-05 (inactive),0.0054 (inactive),14.9% (inactive),9.54% (inactive)
COc1ccc(/C=N/n2c(=O)[nH]c3c([nH]c4ccc(C)cc43)c2=O)cc1CN1CCOCC1,643,2.6% (inactive),16.8% (inactive),74.3,4.3% (inactive),98.4,-0.407 (inactive),-0.000488 (inactive),0.00369 (inactive),-0.771% (inactive),11.2% (inactive)
O=C(C1CC2CCC1C2)N1CCN(Cc2ccc3c(c2)OCO3)CC1 (stereo not drawn),408,6.8% (inactive),17.4% (inactive),124,-90.8% (inactive),116,-0.579 (inactive),-2.2e-05 (inactive),0.00565 (inactive),13.2% (inactive),19.3% (inactive)
Cn1c(=O)c2c(nc(SCCCO)n2Cc2ccccc2Cl)n(C)c1=O,531,7.2% (inactive),-0.4% (inactive),96,41% (inactive),92.6,-0.424 (inactive),3e-05 (inactive),0.00759 (inactive),7.16% (inactive),22.9% (inactive)
O=c1nc(N2CCCC2)nc(Nc2ccccc2)[nH]1,478,8.9% (inactive),-12.9% (inactive),112,-62.6% (inactive),115,-0.559 (inactive),-4e-05 (inactive),0.00545 (inactive),3.72% (inactive),3.61% (inactive)
CCN1CCN(S(=O)(=O)c2ccc(S(=O)(=O)N(CC)Cc3ccccc3)cc2)CC1,579,-0.8% (inactive),-9.2% (inactive),104,-27.9% (inactive),108,-0.527 (inactive),4.3e-06 (inactive),0.00522 (inactive),16.4% (inactive),16.6% (inactive)
COC(=O)C(F)(F)Sc1c(C)[nH]c2ccccc12,699,-2.1% (inactive),13.7% (inactive),94.7,41.7% (inactive),108,-0.444 (inactive),-1.5e-05 (inactive),0.00468 (inactive),25.1% (inactive),27% (inactive)
COc1ccc(C(=O)Nc2ccc(S(=O)(=O)Nc3nccnc3OC)cc2)cc1OC,459,8.1% (inactive),4.1% (inactive),101,-126% (inactive),123,-0.601 (inactive),6.9e-06 (inactive),0.0057 (inactive),21.5% (inactive),34.3% (inactive)
Cc1nn(Cc2ccccc2)c(C)c1NC(=O)CCC(=O)O,667,23.6% (active),-6.6% (inactive),112,17.9% (inactive),105,-0.49 (inactive),1.1e-05 (inactive),0.00488 (inactive),-5.04% (inactive),-12.9% (inactive)
CCC(=O)N1CCc2cc(Br)cc(S(=O)(=O)N3CCCCCC3)c21,434,-3.9% (inactive),34.8% (inactive),65.9,13.2% (inactive),99.9,-0.54 (inactive),-5.4e-06 (inactive),0.00616 (inactive),7.37% (inactive),12.3% (inactive)
CCC(=O)N1CCNC(=O)C1CC(=O)Nc1ccc(C)c(Cl)c1 (stereo not drawn),258,3.7% (inactive),-13.9% (inactive),102,-40.7% (inactive),88.8,-0.56 (inactive),1.7e-05 (inactive),0.00516 (inactive),-5.01% (inactive),-2.47% (inactive)
CC(C)Oc1ccc(-c2nn(-c3ccccc3)cc2/C=c2\sc3ncnn3c2=O)cc1,335,-4.6% (inactive),5.1% (inactive),88.3,-335% (inactive),114,-0.279 (inactive),1e-05 (inactive),0.00832 (inactive),-16.4% (inactive),-14.6% (inactive)
O=S(=O)(NCC1CCCO1)c1cccc(C(F)(F)F)c1 (stereo not drawn),611,-4.8% (inactive),-6.4% (inactive),100,-51.8% (inactive),159,-0.568 (inactive),4.6e-05 (inactive),0.00471 (inactive),1.55% (inactive),12.2% (inactive)
N#CC1=C(SCc2ccccc2)NC(=O)C(C#N)C12CCCC2 (stereo not drawn),413,4% (inactive),-2.9% (inactive),116,-9.1% (inactive),86.6,-0.426 (inactive),2e-05 (inactive),0.00517 (inactive),2.21% (inactive),-12.9% (inactive)
Cc1nc2ccccn2c1C(=O)NCCCN1CCOCC1,521,-7.5% (inactive),3% (inactive),102,11.8% (inactive),102,-0.461 (inactive),0.000108 (inactive),0.0064 (inactive),4.89% (inactive),12.3% (inactive)
Cc1nn(-c2ccccc2)c2c1C(c1c(C)[nH]c(C#N)c1C)C(C#N)=C(N)O2 (stereo not drawn),565,-13.4% (inactive),9.2% (inactive),86,15.4% (inactive),101,-0.391 (inactive),8.5e-05 (inactive),0.00623 (inactive),8.98% (inactive),13% (inactive)
COc1cc(=O)[nH]c(SCc2c(F)c(F)c(F)c(F)c2F)n1,546,2.2% (inactive),6.7% (inactive),87.6,-11.4% (inactive),104,-0.436 (inactive),-4e-05 (inactive),0.00944 (inactive),-4.06% (inactive),22.3% (inactive)
COc1ccc(N2CCN(C(=O)CSc3ncnc4c3cnn4-c3ccccc3C)CC2)cc1,543,2.1% (inactive),-6.1% (inactive),120,-60.3% (inactive),159,-0.506 (inactive),-3.3e-06 (inactive),0.0046 (inactive),10.5% (inactive),15.1% (inactive)
Cc1ccc(C)c(-c2nc3ccc(N)cc3[nH]2)c1,340,3.9% (inactive),30.3% (inactive),77.7,-114% (inactive),100,-0.0465 (active),-3.5e-05 (inactive),0.00338 (inactive),15.4% (inactive),-9.14% (inactive)
Cc1ccc(-c2[nH]nc3c2C(c2ccc(OC(=O)N4CCOCC4)cc2)C(C#N)=C(N)O3)cc1 (stereo not drawn),742,10.8% (inactive),0.2% (inactive),97.7,-39.7% (inactive),104,-0.577 (inactive),-4.2e-05 (inactive),0.00718 (inactive),4.48% (inactive),9.32% (inactive)
CCCOc1ccc(N2C(=O)CC(NCCCN3CCC(C(N)=O)CC3)C2=O)cc1 (stereo not drawn),322,-0.7% (inactive),9.6% (inactive),121,-32% (inactive),110,-0.429 (inactive),-4.4e-05 (inactive),0.00445 (inactive),19.4% (inactive),19.7% (inactive)
CCOC(=O)c1c(C)[nH]c(C=Nc2ccccc2)c1O,666,4.3% (inactive),12.6% (inactive),88.7,-28.4% (inactive),103,-0.598 (inactive),5.5e-06 (inactive),0.00349 (inactive),-11% (inactive),-41.4% (inactive)
Cc1cc(C)c2c(n1)nn1c(N3CCN(c4ccccc4C)CC3)cc(C)nc21,420,-11.8% (inactive),-116% (inactive),81,-52.8% (inactive),110,-0.447 (inactive),1.5e-05 (inactive),0.00576 (inactive),-4.5% (inactive),-6.94% (inactive)
[O-][n+]1c2c(nn1-c1ccccc1Cl)-c1nonc1CC2,593,-26.9% (inactive),-16.7% (inactive),112,-1.8% (inactive),95,-0.351 (inactive),-7.7e-05 (inactive),0.00719 (inactive),12% (inactive),5.67% (inactive)
CNC(=O)CSc1nnc(-c2cc(C)cc(C)c2)o1,669,-5% (inactive),0.4% (inactive),123,-34.6% (inactive),124,-0.547 (inactive),-3.9e-05 (inactive),0.00519 (inactive),4.57% (inactive),-12.1% (inactive)
